Most compounds without a hit are left out; they make up all but 3.8% or so of the library.
HSP90 refold inh: inhibitors of HSP90 luciferase refolding in rabbit reticulocyte lysate; 0.91% of 290,000 active; inhibition, % at 5.6 µM; AID 1789; luciferase refolding luminescence, 3 h;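 active = inhibition above the screen-wide mean plus 3 SD, computed separately per campaign, cut at about 16% in these data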;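 also: inhibitors lower the luminescence because luciferase stays unfolded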
Hep lipid drop: modulators of hepatic lipid droplet formation; 0.4% of 240,000 active; inhibition, % at 6.5 µM; AML12 mouse hepatocytes, oleate lipid droplets, BODIPY imaging;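 active = lipid droplet intensity inhibited by at least 50%, with more than 500 cells counted; inconclusive = wells with under 300 cells, treated as cytotoxic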
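Assay system: AML12 mouse liver cells | Compound dosing: One dose, 6.5 µM compound | Read-out basis: Droplet intensity reduction, % inhibition | Measured by: Fluorescence imaging, 20x objective, two fields per well | Schedule: Overnight treatment with compound plus oleate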
HSF1 inh: HSF1 inhibition. activity change, negative = inhibition, % at 7.5 µM (by protocol). 0.77% of 300,000 active. AID 2098. NIH3T3-HGL HSE-luciferase, MG132-induced, luminescence 8 h; active compounds read low;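 active = more than half of replicate wells show activity change below -50%, luminescence cut by over half; inconclusive = some wells, but at most half, below -50%; inactive = no replicate well below -50%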;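 also: luciferase reports HSF-1 transcriptional activity via heat shock element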
HSF1 activator: increases HSF-1 driven luciferase reporter signal | NIH3T3-HGL HSF-1 luciferase reporter, MG132, 8 h; 100% = twice DMSO control signal | activation, % at 9 µM | 1.7% of 300,000 active;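 active = mean replicate activation of at least 50% with a set share of replicates each reaching 50%; inconclusive = only one of those two conditions met; inactive = mean below 50% and too few replicates reaching it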
NS3 helicase inh: inhibitors of Hepatitis C virus NS3 helicase; NS3 helicase DNA unwinding, Cy5 molecular beacon fluorescence; inhibition, % at 10.9 µM; 0.56% of 290,000 active;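 active = inhibition above the mean of all tested compounds plus 3 SD, set per campaign, cut at about 35% in these data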
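Test system: hepatitis C virus NS3 helicase domain fragment enzyme. Also added: annealed dual-labelled DNA beacon duplex, ATP-started. Timing: 60 min unwinding reaction at 25 °C after ATP addition. Technique: Cy5 fluorescence. Measure: % inhibition of unwinding.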
Of the large screens only hits and unclear results are named; the others gave an inactive call.

CCCCc1ccc(N=N/C(C(=O)Nc2ccccc2OC)=C(/C)O)cc1	none
N#Cc1c(SCC(=O)Nc2ccc(Cl)cc2Cl)sc2c(O)cc(=O)[nH]c12	none
CCN(CC)CCNC(=O)CCc1nnc2ccc(N3CCC(C)CC3)nn12	none
O=C1c2ccccc2-c2nnc(-c3ccc(O)cc3)cc21	none
Cc1cc(C(=O)Nc2ccc(Cl)cc2)c(C)n1Cc1cccs1	HSP90 refold inh 16
Cc1cc(C)n2nc(-c3cccc(Br)c3)cc2n1	none
COc1cc(/C=N/NC(=O)CC2(C)OCCCO2)ccc1OCc1ccc(Cl)cc1Cl	HSF1 activator 68
COc1ccc(CNC(=S)N/N=C(\C)c2ccc(OC)cc2)cc1	none
CCc1nc2ccccc2c(C(=O)OCC(=O)NC(=O)c2cccn2C)c1C	none
Cc1c(C)c(C)c(CN2CCCC2)c(C)c1C	none
Cc1cc(C)nc(NS(=O)(=O)c2ccc(NC(=O)c3ccc(S(=O)(=O)N(C)C)cc3)cc2)n1	none
O=C(Nc1ccc(N2CCOCC2)c(Cl)c1)c1ccc([N+](=O)[O-])o1	HSF1 activator 141
Cc1ccc(CN2CCN(Cc3cc4ccccc4o3)CC2CCO)cc1 (centres undefined)	HSF1 inh -75
Cc1cccc(NC(=O)C[n+]2ccccc2)c1	none
O=c1[nH]c(CSc2ccccn2)nc2c1cnn2-c1ccccc1	HSF1 activator 57
CC(C)c1ccc(C2NC(=O)c3ccccc3O2)cc1 (centres undefined)	HSF1 activator 71
CCc1nnc(NC(=O)c2cc(-c3ccccn3)nc3ccccc23)s1	none
Cc1cc(C)n(-c2nc3ccccc3nc2N2CCN(C(=O)c3ccc(F)cc3)CC2)n1	HSF1 activator 62
CC1CCCCC1NC(=O)c1ccc(S(=O)(=O)NCC2CCCO2)cc1 (centres undefined)	none
Cc1ccccc1CN1CCN(Cc2cc3ccccc3o2)CC1CCO (centres undefined)	none
CC(=O)Nc1cccc(NC(=O)CSc2ncc(C(=O)Nc3ccccc3)c(=O)n2C)c1	HSF1 activator 206 (no result: HSP90 refold inh, Hep lipid drop, NS3 helicase inh)
CCCCc1n[nH]c2c1/C(=N/OCC)CC(C)(C)C2	HSF1 inh -74
CC(C)(C)NC(=O)c1ccc2c(c1)N(CC(=O)N1CCCCC1)C(=O)C(C)(C)O2	HSF1 activator 66
CCC(=O)N1C(=O)C2(Nc3ccccc3N2)c2ccccc21	none
CC(=O)OCC(=O)Nc1ccc(N=Nc2ccccc2)cc1	none
CC(=O)Nc1ccc(N=Nc2ccccc2)cc1	HSF1 activator 60
O=C(COc1ccc(Cl)cc1)Nc1cc(NC(=O)COc2ccc(Cl)cc2)cc(C(=O)O)c1	none
COc1ccc(OC)c(-c2cc(C(=O)N/N=C/c3ccc(F)cc3)c3ccccc3n2)c1	none (no result: HSP90 refold inh, Hep lipid drop, NS3 helicase inh)
Cc1cc(C)c2c(N)c(C(=O)Nc3cccc(C)c3C)sc2n1	HSF1 activator 52 (no result: Hep lipid drop)
COc1ccc(OC(C)C(=O)N2CCC(C)CC2)cc1 (centres undefined)	HSF1 inh -66
NS(=O)(=O)c1ccc(NC(=O)Nc2ccc3c(c2)OCO3)cc1	none
Cc1ccc(/C=C2/NC(=O)N(Cc3ccc(Br)cc3)C2=O)o1	HSF1 activator 59
Cn1cc(Cl)c(-c2n[nH]c(=S)n2C2CCCCC2)n1	none
Cc1ccc(NC(=O)c2sc3nc(C)cc(C)c3c2N)cc1	none
CCOC(=O)C(=Cc1ccc(-n2ccnc2)cc1)C(=O)OCC	HSF1 activator 128
COC(=O)c1cc(S(=O)(=O)N2CCN(C(=O)c3ccco3)CC2)cn1C	none
CN(C)c1ccc(-c2nc3n(n2)C(c2cccnc2)C2=C(CC(C)(C)CC2=O)N3)cc1 (centres undefined)	HSF1 inh -70 (no result: Hep lipid drop)
CCCS(=O)(=O)c1nc(S(=O)(=O)c2ccc(C)cc2)c(N2CCCC2)s1	none
O=C(Nc1ccccc1C(F)(F)F)C1CCN(C(=O)Cc2ccccc2)CC1	none
O=C(CCCN1C(=O)c2cccc3cccc(c23)C1=O)Nc1ccon1	HSF1 activator 113
Cc1sc(NC(=O)C2CCCCC2C(=O)O)c(C(N)=O)c1-c1ccccc1 (centres undefined)	none (no result: Hep lipid drop)
O=C(CNC(=O)N1CC(=O)Nc2ccccc21)Nc1ccc(Cl)cc1	none
Cc1cccc(N(C(=O)c2snc(C(N)=O)c2N)C(C)C(=O)NCC2CCCO2)c1 (centres undefined)	none
C=C1C(=O)C=C2CN(C(=O)c3ccccc3)[C@@](Cc3ccc(F)cc3)(C(=O)OC)[C@@H]12	HSP90 refold inh 18, Hep lipid drop inconclusive, HSF1 activator inconclusive
CC(C)CNC(=O)C1CCN(Cc2ccc(OCc3ccccc3)cc2)CC1	HSF1 inh -61
Cc1oc(-c2ccccc2)cc1C(=O)Nc1ccccc1	none
NS(=O)(=O)c1ccc(NC2=CC(=O)C(=O)c3ccccc32)cc1	HSF1 inh -70
CC(=O)c1cc(C(=O)N2CCCC(CCC(=O)N(C)CCc3ccccn3)C2)cs1 (centres undefined)	none
CCOC(=O)c1c(NC(=O)CSc2nnc(C)c(=O)[nH]2)sc(C)c1C	none
COc1ccc(CC(=O)O/N=C(\N)Cc2ccc([N+](=O)[O-])cc2)cc1	none
COc1ccc(-c2cc(C(=O)Nc3c(C)n(C)n(-c4ccccc4)c3=O)c3ccccc3n2)c(OC)c1	none
Cc1cc(C(=O)CN2C(=O)c3ccccc3C2=O)c(C)n1Cc1cccs1	none
COc1ccc(CCn2c(C)cc(C(=O)COC(=O)c3cnccn3)c2C)cc1	none
O=C(Nc1ncc(Cc2ccccc2Cl)s1)C1CCCO1 (centres undefined)	HSF1 activator 74.8
COc1cc(/C=C2\COC/C(=C\c3cc(OC)c(OC)c(OC)c3)C2=O)cc(OC)c1OC	HSF1 inh -92
CC(C)(C)c1ccc(OCc2ccc(C(=O)NCc3cccnc3)o2)cc1	HSF1 activator 112
Cc1ccccc1C(=O)NC(=S)Nc1ccccc1[N+](=O)[O-]	HSF1 activator 57.5
c1ccc(CCc2ccncc2)cc1	HSF1 activator 56.1
CC(C)CC(N)C(=O)OCc1ccc([N+](=O)[O-])cc1 (centres undefined)	none
Cc1ccc(/C=C/C(=O)N2CC(C)CC(C)C2)o1 (centres undefined)	HSF1 activator 51 (no result: Hep lipid drop)
CCOC(=O)c1c(NC(=O)C2C3C=CC(C3)C2C(=O)O)sc2c1CCCC2 (centres undefined)	none
COc1cccc(-n2c(N)c(-c3nc4ccccc4[nH]3)sc2=S)c1	HSF1 inh -55
O=C(CSCc1c(F)cccc1F)Nc1ccccc1	none
CC(C)c1ccc(/C=C(\c2nc3ccccc3[nH]2)S(=O)(=O)c2ccccc2)cc1	Hep lipid drop 54, HSF1 activator 102
CC(CCC(=O)O)C1CC[C@H]2C3CCC4CC(=O)CCC4(C)[C@H]3CC(=O)C12C (some centres undefined)	HSF1 activator 58 (no result: Hep lipid drop)
COc1ccccc1OCC(=O)Nc1cc(C(F)(F)F)ccc1-n1cncn1	none (no result: HSP90 refold inh, Hep lipid drop, NS3 helicase inh)
Cc1cccc(NC(=O)C(=O)NCCCc2ccccc2)c1	HSF1 activator 83

Screens from PubChem.
